Measured values gathered from unrelated publications.
Compare with care: the assays were run in different laboratories.
Target: Aurora kinase B (AURKB, Homo sapiens, UniProt Q96GD4)

SMILES	effect on	method	concentration	remaining binding
COc1cnc(Nc2cccc(S(N)(=O)=O)c2)nc1N1CCN(c2ccccc2)C(=O)C1	binding	competition with immobilised ligand	1 µM	63%
O=C(c1ccc(Nc2ncc(Cl)c(-c3cc4ccccc4s3)n2)cc1)N1CCC(N2CCCC2)CC1	binding	competition with immobilised ligand	1 µM	17%
CNC(=O)Nc1ccc2c(c1)CC[C@@]21OC(=O)N(CC(=O)N(Cc2ccc(F)cc2)[C@@H](C)C(F)(F)F)C1=O	cell-free assay	competition with immobilised ligand	1 µM	86%
O=C(Nc1c[nH]nc1C(=O)NC1CCNCC1)c1cc(F)cc(F)c1	binding	competition with immobilised ligand	1 µM	78%
C[C@@H](c1ccc(-n2cnc3c(N)ncnc32)cc1)N1CCc2nn(C)c(Cc3ccccc3)c2C1=O	binding	competition with immobilised ligand	0.1 µM	65%
O=C1CCc2cc(Nc3cc(OC4CCOCC4)c([N+](=O)[O-])cc3Cl)ccc2N1	cell-free assay	competition with immobilised ligand	1 µM	86%
N[C@@H]1CCN(c2nccc(-c3cnn4ncccc34)n2)C1	binding		1 µM	99%
CSc1cccnc1N1CCN(Cc2nc3ccccc3[nH]2)CC1	cell-free assay	competition with immobilised ligand	1 µM	67%
C[C@@H]1CN(c2ccc3ncc(-c4ccc5[nH]nc(C6CC6)c5c4)n3n2)C[C@H](C)O1	binding	competition with immobilised ligand	50 nM	100%
F[C@@H]1CCN(c2nccc(-c3cnn4ncccc34)n2)C1	binding		1 µM	100%
CN([C@@H]1CCc2c(CC(=O)O)c3cc(S(C)(=O)=O)ccc3n2C1)S(=O)(=O)c1ccc(F)cc1	cell-free assay	competition with immobilised ligand	1 µM	83%
COc1ncc2cc3ccccc3nc2c1C#N	cell-free assay	competition with immobilised ligand	5 µM	94%
FC(F)(F)Oc1cccc(-c2cnc3ccc(-c4ccncc4)nn23)c1	cell-free assay	competition with immobilised ligand	5 µM	73%
CC1=C(C#N)[C@@H](c2ccc3[nH]nc(C)c3c2)C(C#N)=C(c2ccc(Cl)cc2)N1	cell-free assay	competition with immobilised ligand	1 µM	82.9%
O=C(NCCCN1CCOCC1)c1ccc(Nc2ncc(Cl)c(-c3ccc(Cl)s3)n2)cc1	binding	competition with immobilised ligand	1 µM	15%
CN(c1nccc(-c2cnn3ncccc23)n1)C1CC1	binding		1 µM	100%
COc1cc(C(=O)N2CCC(N3CCN(C)CC3)CC2)ccc1Nc1ncc2c(n1)N(C)c1ccccc1C(=O)N2C	binding	competition with immobilised ligand	10 µM	38%
O=C(NCCCN1CCOCC1)c1ccc(Nc2nccc(-c3cc4ccccc4s3)n2)cc1	binding	competition with immobilised ligand	1 µM	48%
c1cncc(-c2cccc(Nc3nccc(NC4CCCCC4)n3)c2)c1	binding	competition with immobilised ligand	10 µM	23%
CCC(=O)N[C@H]1CC[C@@H](C(=O)N(C)c2ccc(-c3nc4ccccc4o3)cc2)C1	cell-free assay	competition with immobilised ligand	1 µM	83%
C[C@H]1CCN(c2nccc(-c3cnn4ncccc34)n2)C1	binding		1 µM	70%
Nc1ncc2c(n1)-c1c([nH]c3ccc(C#CC4CC4)cc13)CCCC2	binding	competition with immobilised ligand	1 µM	43%
